Activity calls are given as the source filed them. The calls are words filed in the database; no cut-off is given here.
How the values were obtained:
[1] = Antioxidant activity assessed as Cu2+ chelating activity at 1 uM; assay type: functional
[2] = Antioxidant activity assessed as reduction of Copper(I) at 5 uM; assay type: functional
[3] = Antioxidant activity assessed as Cu2+ chelating activity at 5 uM; assay type: functional
[4] = Antioxidant activity assessed as reduction of Copper(I) at 1 uM; assay type: functional
[5] = test system: HL-60; assay: Cytotoxicity against human HL60 cells after 72 hrs; assay type: functional, cell-based; settings: HL-60, 72 h
In short: (§1)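 Human A549 (lung) and HL-60 (leukemia) cancer cells were exposed to compounds up to a maximum of 100 µM, and cell growth was measured. IC50 is the concentration that inhibits 50% of cell growth, reported as mean ± SD of experiments run in triplicate. Mitoxantrone served as the reference compound.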

[6] = Antioxidant activity assessed as trolox equivalents of peroxyl radical scavenging activity at 1 uM by ORAC assay; assay type: functional
[7] = test system: A549; assay: Cytotoxicity against human A549 cells after 72 hrs; assay type: functional, cell-based; settings: A549, 72 h; in short: as §1
[8] = Antioxidant activity assessed as trolox equivalents of peroxyl radical scavenging activity at 5 uM by ORAC assay; assay type: functional

SMILES	Activity [1]	Activity [2]	Activity [3]	Activity [4]	IC50 [5]	Activity [6]	IC50 [7]	Activity [8]
C[C@H](CC[C@H](C)C(C)(C)O)[C@H]1CC[C@H]2[C@@H]3C[C@@H](O)[C@@]4(O)C[C@@H](O)CC[C@]4(C)[C@H]3CC[C@]12C	inactive	inactive	inactive	inactive	59.1 µM	inactive	> 100 µM	
CC(=O)OC(C)(C)[C@@H](C)CC[C@@H](C)[C@H]1CC[C@H]2[C@@H]3C[C@@H](O)[C@@]4(O)C[C@@H](O)CC[C@]4(C)[C@H]3CC[C@]12C	inactive	inactive	inactive	inactive	42.8 µM	inactive	36.5 µM	
C=C(CC[C@@H](C)[C@H]1CC[C@@H]([C@@H]2CC=C3C[C@@H](O)CC[C@]3(C)C2=O)[C@]1(C)CCO)C(C)C	inactive	inactive	inactive	inactive	17.8 µM	inactive	4.97 µM	
C=C[C@@]1(C)CC[C@H](C2=CC[C@H](C(C)(C)O)OC2)C[C@@H]1C(=C)C [LOBATRIENE]	inactive	inactive	inactive	inactive	33.8 µM	inactive	31.1 µM	
C=C[C@@]1(C)CC[C@H](C2=CC[C@H](C(C)(C)O)OC2=O)C[C@@H]1C(=C)C [LOBATRIENOLIDE]	inactive	inactive	inactive	inactive	24.8 µM	inactive	23 µM	
C=C1CC/C=C(\C)CC[C@H](C2=CC[C@H](C(C)(C)O)OC2)C[C@H]1O [LOBOCOMPACTOL A]	inactive	inactive	inactive	inactive	48.2 µM		> 100 µM	1.4 µM
C=C1CC/C=C(\C)CC[C@@H](C2=CC[C@H](C(C)(C)O)OC2)C[C@H]1O [LOBOCOMPACTOL B]	inactive	inactive	inactive	inactive	37.5 µM		> 100 µM	1.3 µM
O=C1c2c(O)ccc(O)c2C(=O)c2c(NCCNCCO)ccc(NCCNCCO)c21 [MITOXANTRONE]					8.1 µM		7.83 µM	
